Experimental data reported in ChEMBL document CHEMBL4480399, “Identification of a Benzimidazolecarboxylic Acid Derivative (BAY 1316957) as a Potent and Selective Human Prostaglandin E2 Receptor Subtype 4 (hEP4-R) Antagonist for the Treatment of Endometriosis” (J Med Chem, 2019).
Converted amounts (≈) assume the structure as drawn. The source made the active and inactive calls.

Legend:
[1] = Kinetic solubility of the compound; format: physicochemical; settings: read-out: Kinetic_solubility
[2] = Lipophilicity, log D of the compound at pH 7.4; format: physicochemical; settings: buffer
[3] = target: Prostaglandin E2 receptor EP4 subtype (Homo sapiens, UniProt P35408); test: Antagonist activity at human EP4R assessed as inhibition of agonist-induced cAMP production by fluorescent cAMP tracer cAMP-d2 based FRET assay; format: functional
Chain of Prostaglandin E2 receptor EP4 subtype (Homo sapiens, UniProt P35408) (P35408 whole entry): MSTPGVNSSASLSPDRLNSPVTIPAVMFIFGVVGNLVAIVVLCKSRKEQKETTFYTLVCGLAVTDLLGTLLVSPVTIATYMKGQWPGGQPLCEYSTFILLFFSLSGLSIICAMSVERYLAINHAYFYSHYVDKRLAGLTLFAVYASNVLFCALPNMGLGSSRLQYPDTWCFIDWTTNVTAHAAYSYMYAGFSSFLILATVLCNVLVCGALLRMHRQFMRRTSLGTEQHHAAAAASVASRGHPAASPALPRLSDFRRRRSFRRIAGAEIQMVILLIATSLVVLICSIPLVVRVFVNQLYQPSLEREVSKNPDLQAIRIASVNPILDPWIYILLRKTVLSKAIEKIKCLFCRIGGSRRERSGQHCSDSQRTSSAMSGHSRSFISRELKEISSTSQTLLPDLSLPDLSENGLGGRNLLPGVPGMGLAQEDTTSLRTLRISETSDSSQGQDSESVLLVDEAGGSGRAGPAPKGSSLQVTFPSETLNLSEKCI

[4] = target: Prostaglandin E2 receptor EP4 subtype (Mus musculus, UniProt P32240); test: Antagonist activity at mouse EP4R assessed as inhibition of agonist-induced cAMP production by fluorescent cAMP tracer cAMP-d2 based FRET assay; format: functional
Chain of Prostaglandin E2 receptor EP4 subtype (Mus musculus, UniProt P32240) (P32240 whole entry): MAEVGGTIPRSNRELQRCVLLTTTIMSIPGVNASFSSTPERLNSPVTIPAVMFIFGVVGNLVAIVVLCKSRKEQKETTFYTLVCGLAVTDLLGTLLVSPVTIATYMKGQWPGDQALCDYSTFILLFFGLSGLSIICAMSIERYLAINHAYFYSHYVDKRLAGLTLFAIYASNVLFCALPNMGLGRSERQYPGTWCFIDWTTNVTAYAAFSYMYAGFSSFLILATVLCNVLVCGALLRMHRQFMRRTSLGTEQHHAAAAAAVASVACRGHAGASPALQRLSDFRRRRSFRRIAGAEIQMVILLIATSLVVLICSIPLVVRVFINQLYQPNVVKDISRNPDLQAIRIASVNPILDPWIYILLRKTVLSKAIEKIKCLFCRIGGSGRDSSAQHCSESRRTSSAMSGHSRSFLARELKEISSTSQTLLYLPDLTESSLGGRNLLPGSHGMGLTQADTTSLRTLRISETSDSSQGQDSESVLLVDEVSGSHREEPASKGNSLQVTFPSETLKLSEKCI

[5] = Apparent permeability from apical to basolateral side in human Caco2 cells at 2 uM after 2 hrs by LC/MS/MS analysis; format: ADME, cell-based; settings: Caco-2
In short: (§1)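 Caco-2 cells seeded at 4.5 x 10^4 per well on 0.4 µm inserts and grown 15 days. Assay in FCS-free Hepes-carbonate buffer pH 7.2, with TEER checked. Compound at 2 µM final added apically or basolaterally; both sides sampled before and after 2 h at 37 °C. Papp from peak areas; efflux ratio = Papp B-A / Papp A-B; recovery calculated.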

[6] = Efflux ratio of apparent permeability in human Caco2 cells at 2 uM after 2 hrs by LC/MS/MS analysis; format: ADME, cell-based; settings: Caco-2; in short: as §1
[7] = Intrinsic clearance in Han Wistar rat hepatocytes assessed as blood clearance at 1 uM after 90 mins by LC-MS/MS analysis; format: ADME, cell-based, Hepatocyte
In short: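 Rat hepatocytes isolated with a Percoll gradient, viability by trypan blue; 1.0 × 10^6 viable cells/mL in WME + 5% FCS, compound at 1 µM, shaken at 580 rpm. Sampled 2–90 min into cold methanol; LC-MS/MS.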

[8] = target: T1, UDP-glucuronosyltransferase 1A1 (Homo sapiens, UniProt P22309); test: Drug metabolism in human hepatocytes assessed as UGT1A1-mediated acylglucuronide metabolite formation at 10 uM after 4 hrs by HPLC-UV and mass spectrometric analysis; format: ADME, cell-based
T1 sequence (P22309 whole entry): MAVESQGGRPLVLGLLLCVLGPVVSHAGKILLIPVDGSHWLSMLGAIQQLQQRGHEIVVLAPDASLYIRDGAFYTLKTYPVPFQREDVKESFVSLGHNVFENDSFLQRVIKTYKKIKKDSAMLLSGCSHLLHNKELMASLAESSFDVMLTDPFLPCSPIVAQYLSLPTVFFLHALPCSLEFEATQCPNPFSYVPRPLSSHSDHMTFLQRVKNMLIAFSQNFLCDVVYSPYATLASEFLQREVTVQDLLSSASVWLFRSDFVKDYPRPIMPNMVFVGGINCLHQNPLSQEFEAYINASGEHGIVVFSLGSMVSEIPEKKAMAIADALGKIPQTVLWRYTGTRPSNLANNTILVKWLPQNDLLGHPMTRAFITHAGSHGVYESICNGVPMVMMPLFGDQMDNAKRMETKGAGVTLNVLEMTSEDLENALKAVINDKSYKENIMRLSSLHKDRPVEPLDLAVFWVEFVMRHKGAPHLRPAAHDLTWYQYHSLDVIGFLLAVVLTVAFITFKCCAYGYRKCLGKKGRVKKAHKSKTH

[9] = Kinetic solubility of the compound at pH 6.5; format: physicochemical; settings: buffer, read-out: Kinetic_solubility
[10] = Blood clearance in Wistar rat at 1 mg/kg, po by LC-MS/MS analysis; format: ADME, organism-based; settings: whole blood
In short: (§2)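 Male Wistar rats dosed iv (0.3–1 mg/kg) or intragastrically (0.5–10 mg/kg) as solutions with solubilizers such as PEG400; cassette dosing of up to 3 compounds in some studies. Jugular blood taken 2 min to 24 h into Li-heparin tubes. Plasma precipitated with acetonitrile and run by LC-MS/MS. Non-compartmental PK analysis.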

[11] = Dose normalized AUC in Wistar rat at 1 mg/kg, po by LC-MS/MS analysis; format: ADME, organism-based; settings: in vivo; in short: as §2
[12] = Volume of distribution at steady state in Wistar rat at 1 mg/kg, po by LC-MS/MS analysis; format: ADME, organism-based; settings: in vivo; in short: as §2
[13] = Volume of distribution at steady state in Wistar rat at 1 mg/kg, iv by LC-MS/MS analysis; format: ADME, organism-based; settings: in vivo, read-out: Vdss; in short: as §2
[14] = target: T2, UDP-glucuronosyltransferase 1A1 (Rattus norvegicus, UniProt Q64550); test: Drug metabolism in rat hepatocytes assessed as UGT1A1-mediated acylglucuronide metabolite formation at 10 uM after 4 hrs by HPLC-UV and mass spectrometric analysis; format: ADME, cell-based
T2 sequence (Q64550 whole entry): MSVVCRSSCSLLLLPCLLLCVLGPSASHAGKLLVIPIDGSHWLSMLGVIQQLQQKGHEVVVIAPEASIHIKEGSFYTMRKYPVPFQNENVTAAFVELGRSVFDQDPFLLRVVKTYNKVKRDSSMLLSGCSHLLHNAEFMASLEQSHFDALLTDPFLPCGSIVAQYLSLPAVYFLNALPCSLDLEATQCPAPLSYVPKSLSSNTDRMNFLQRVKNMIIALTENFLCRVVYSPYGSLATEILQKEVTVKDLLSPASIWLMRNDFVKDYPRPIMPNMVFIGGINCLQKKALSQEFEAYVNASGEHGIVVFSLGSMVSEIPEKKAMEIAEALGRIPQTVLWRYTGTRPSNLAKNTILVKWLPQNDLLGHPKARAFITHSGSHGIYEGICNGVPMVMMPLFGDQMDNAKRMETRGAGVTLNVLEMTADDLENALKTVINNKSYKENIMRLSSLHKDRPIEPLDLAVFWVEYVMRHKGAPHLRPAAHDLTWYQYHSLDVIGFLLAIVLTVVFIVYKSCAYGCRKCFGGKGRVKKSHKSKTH

[15] = Half life in Wistar rat at 1 mg/kg, iv by LC-MS/MS analysis; format: ADME, organism-based; settings: in vivo; in short: as §2
[16] = Oral bioavailability in Wistar rat at 1 mg/kg by LC-MS/MS analysis; format: ADME, organism-based; settings: in vivo; in short: as §2
[17] = Blood clearance in Wistar rat at 1 mg/kg, iv by LC-MS/MS analysis; format: ADME, organism-based; settings: whole blood; in short: as §2
Rattus norvegicus = test: Antinociceptive activity in Sprague-Dawley rat model of dmPGE2-induced pain behavior assessed as increase in paw withdrawal thresholds at 5 mg/kg, po pretreated 60 mins before dmPGE2 addition and measured after 30 mins post dmPGE2 injection; format: functional, organism-based
In short: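 Male Sprague-Dawley rats, 220–265 g. Compound suspended in 0.5% CMC and given orally; vehicle controls. At 60 min, 10 µg dmPGE2 in PBS injected into the plantar surface of the left hind paw. Electronic von Frey thresholds taken 30 min later, mean of 3 per paw, against day −1 baseline. Mean ±SD; Grubbs outlier test; 1-way ANOVA with Dunnett's test.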

Question: For CCn1c2ccccc2c2cc(-c3nc4cc(C(=O)O)ccc4n3CC3CC3)ccc21, which solubility kinetic [1] is on record?
Answer: 3.2 µg/mL (≈ 7.81 µM)

Question: What about the logD [2] of the same compound?
Answer: 3

Question: What about the IC50 [3] of the same compound?
Answer: 12.8 nM

Question: What about the IC50 [4] of the same compound?
Answer: 113 nM

Question: With CCn1c2ccccc2c2cc(-c3nc4cc(S(=O)(=O)O)ccc4n3CCOC)ccc21 as the compound, how does the IC50 [3] read?
Answer: 222 nM

Question: For CCn1c2ccc(-c3nc4c(C)c(C(=O)O)ccc4n3CCOC)cc2c2c(Cl)cccc21, which IC50 [3] is on record?
Answer: 65.5 nM

Question: Which IC50 [3] does the source give for CCn1c2ccc(OC(F)(F)F)cc2c2cc(-c3nc4c(C)c(C(=O)O)ccc4n3CCOC)ccc21 here?
Answer: 366 nM

Question: For CCn1c2ccccc2c2cc(-c3nc4cc(-c5nnn[nH]5)ccc4n3CCOC)ccc21, which IC50 [3] is on record?
Answer: 6.8 nM

Question: With CCn1c2ccccc2c2cc(-c3nc4cc(C(=O)O)c(F)cc4n3CCOC)ccc21 as the compound, how does the IC50 [3] read?
Answer: 34.6 nM

Question: What does the source list for CCn1c2ccccc2c2cc(-c3nc4cc(C(=O)NC)ccc4n3CC3CC3)ccc21?
Answer: solubility kinetic [1]: < 0.1 µg/mL; logD [2]: 4.1; IC50 [3]: 286 nM

Question: With CCn1c2ccccc2c2cc(-c3nc4c(Cl)c(C(=O)O)ccc4n3CCOC)ccc21 as the compound, how does the IC50 [3] read?
Answer: 15.9 nM

Question: With CCn1c2ccccc2c2cc(-c3nc4cc(-c5noc(=O)[nH]5)ccc4n3CCOC)ccc21 as the compound, how does the IC50 [3] read?
Answer: 6.1 nM

Question: And the Papp A→B at 2 h, 2 µM [5]?
Answer: 2.63 ×10⁻⁶ cm/s

Question: And the efflux ratio at 2 h, 2 µM [6]?
Answer: 3.3

Question: And the CLhep predicted at […], 1 µM [7]?
Answer: 11.7 mL/min/kg

Question: Which IC50 [3] does the source give for CCn1c2ccccc2c2cc(-c3nc4cc(C(=O)O)ccc4n3CCOC)ccc21 here?
Answer: 4.7 nM

Question: And the IC50 [4]?
Answer: 81 nM

Question: For CCn1c2ccccc2c2cc(-c3nc4c(C)c(C(=O)O)ccc4n3CCOC)ccc21, which Drug metabolism [8] is on record?
Answer: Metabolite_Detected

Question: And the solubility kinetic [9]?
Answer: 150 µg/mL (≈ 351 µM)

Question: And the IC50 [3]?
Answer: 24.7 nM

Question: What about the Papp A→B at 2 h, 2 µM [5] of the same compound?
Answer: 13.5 ×10⁻⁶ cm/s

Question: What about the CL/F [10] of the same compound?
Answer: 1 mL/min/kg

Question: And the AUC/dose [11]?
Answer: 20 kg·h/L

Question: And the Vdss [12]?
Answer: 0.36 L/kg

Question: What about the Vd [13] of the same compound?
Answer: 0.36 L/kg

Question: And the Drug metabolism [14]?
Answer: Metabolite_Detected

Question: And the half-life [15]?
Answer: 4.9 h

Question: And the efflux ratio at 2 h, 2 µM [6]?
Answer: 1.1

Question: What about the bioavailability [16] of the same compound?
Answer: 92%

Question: And the CLhep predicted at […], 1 µM [7]?
Answer: 1.67 to 2.5 mL/min/kg

Question: And the clearance [17]?
Answer: 1 mL/min/kg

Question: Which IC50 [3] does the source give for CCn1c2ccc(-c3nc4c(C)c(C(=O)O)ccc4n3CCOC)cc2c2c(C)cccc21 here?
Answer: 54.6 nM

Question: With CCn1c2ccccc2c2cc(-c3nc4cc(C(=O)O)ccc4n3C)ccc21 as the compound, how does the IC50 [3] read?
Answer: 166 nM

Question: With CCn1c2ccccc2c2cc(-c3nc4cc(C(=O)NS(C)(=O)=O)ccc4n3CCOC)ccc21 as the compound, how does the CLhep predicted at […], 1 µM [7] read?
Answer: 26.7 mL/min/kg

Question: For CCn1c2ccccc2c2cc(-c3nc4cc(C(=O)NS(=O)(=O)N(C)C)ccc4n3CCOC)ccc21, which IC50 [3] is on record?
Answer: 148 nM

Question: What does the source list for CCn1c2ccccc2c2cc(-c3nc4cc(-c5n[nH]c(=O)o5)ccc4n3CCOC)ccc21?
Answer: Papp A→B at 2 h, 2 µM [5]: 1.24 ×10⁻⁶ cm/s; efflux ratio at 2 h, 2 µM [6]: 0.9; CLhep predicted at […], 1 µM [7]: 30 mL/min/kg

Question: For Cn1c2ccccc2c2cc(-c3nc4cc(C(=O)O)ccc4n3CC3CC3)ccc21, which IC50 [3] is on record?
Answer: 34.2 nM

Question: What does the source list for CCn1c2ccc(Cl)cc2c2cc(-c3nc4c(C)c(C(=O)O)ccc4n3CCOC)ccc21?
Answer: IC50 [3]: 4.4 nM; Papp A→B at 2 h, 2 µM [5]: 20.8 ×10⁻⁶ cm/s; efflux ratio at 2 h, 2 µM [6]: 0.5; CLhep predicted at […], 1 µM [7]: 10 mL/min/kg

Question: With CCn1c2ccccc2c2cc(-c3nc4cc(C(=O)O)ccc4n3-c3ccccc3)ccc21 as the compound, how does the IC50 [3] read?
Answer: 3120 nM

Question: Which IC50 [3] does the source give for CCn1c2ccccc2c2cc(-c3nc4cc(C(=O)O)c(Cl)cc4n3CCOC)ccc21 here?
Answer: 751 nM

Question: For CCn1c2ccccc2c2cc(-c3nc4ccc(C(=O)O)cc4n3CCOC)ccc21, which IC50 [3] is on record?
Answer: 1420 nM

Question: Which Activity (Rattus norvegicus) does the source give for CCn1c2ccc(C)cc2c2cc(-c3nc4c(C)c(C(=O)O)ccc4n3CCOC)ccc21 here?
Answer: Active

Question: For CCn1c2ccccc2c2cc(-c3nc4cc(C(=O)O)ccc4n3CC3CCO3)ccc21 (stereo not drawn), which IC50 [3] is on record?
Answer: 51.5 nM

Question: For CCn1c2ccccc2c2cc(-c3nc4c(F)c(C(=O)O)ccc4n3CCOC)ccc21, which IC50 [3] is on record?
Answer: 4.3 nM

Question: With CCn1c2ccc(-c3nc4c(C)c(C(=O)O)ccc4n3CCOC)cc2c2cc(C(F)(F)F)ccc21 as the compound, how does the IC50 [3] read?
Answer: 17.4 nM

Question: For CCn1c2ccc(-c3nc4c(C)c(C(=O)O)ccc4n3CCOC)cc2c2cccc(C)c21, which IC50 [3] is on record?
Answer: 4.2 nM
